Reference: PMC6120582 (Science (New York, N.Y.), 2018)
One block for each compound: values may come before it.

Experiments:
[1] = biological target: eIF2 (Homo sapiens, UniProt P41091); test: GDP unloading assay, displacement of Bodipy-GDP; assay type: binding; details: 1000-fold excess of unlabelled GDP; exchange catalysed by eIF2B
[2] = biological target: eIF2B(αβγδε)2 (Homo sapiens, UniProt P49770+Q9UI10, Q9UI10:L179A); test: GEF assay, unloading of Bodipy-GDP from eIF2; assay type: biochemical; details: assembled eIF2B(βγδε) and eIF2B(α2); activator
In short: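 Human eIF2B subunits were co-expressed in E. coli from three plasmids, and the βγδε (δL179A) and α2 subcomplexes were purified separately and combined. The substrate was non-phosphorylated human eIF2 from gcn2Δ S. cerevisiae, loaded with Bodipy-GDP. A 1000-fold excess of unlabeled GDP was added as a chase, and the fluorescence decrease was followed with and without test compound. kobs came from a single-exponential fit.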

[3] = biological target: eIF2B(αβγδε)2 (Homo sapiens, UniProt P49770+Q9UI10, P49770:H188A); test: decamer stability, sucrose gradient velocity sedimentation; assay type: binding; details: 500 nM ISRIB, 400 mM salt
Sequence of eIF2B(αβγδε)2 (Homo sapiens, UniProt P49770+Q9UI10, P49770:H188A) (P49770 whole entry H188A): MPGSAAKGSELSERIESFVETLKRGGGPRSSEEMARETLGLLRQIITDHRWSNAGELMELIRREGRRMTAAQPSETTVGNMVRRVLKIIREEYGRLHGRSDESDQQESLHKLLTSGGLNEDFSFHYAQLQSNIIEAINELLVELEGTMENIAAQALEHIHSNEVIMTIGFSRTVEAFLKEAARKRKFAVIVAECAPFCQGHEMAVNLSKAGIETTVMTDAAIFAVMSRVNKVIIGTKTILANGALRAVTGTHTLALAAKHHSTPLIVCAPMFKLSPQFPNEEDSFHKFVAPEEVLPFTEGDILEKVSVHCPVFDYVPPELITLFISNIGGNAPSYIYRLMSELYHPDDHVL
Sequence of eIF2B(αβγδε)2 (Homo sapiens, UniProt P49770+Q9UI10, P49770:H188A) (Q9UI10 whole entry): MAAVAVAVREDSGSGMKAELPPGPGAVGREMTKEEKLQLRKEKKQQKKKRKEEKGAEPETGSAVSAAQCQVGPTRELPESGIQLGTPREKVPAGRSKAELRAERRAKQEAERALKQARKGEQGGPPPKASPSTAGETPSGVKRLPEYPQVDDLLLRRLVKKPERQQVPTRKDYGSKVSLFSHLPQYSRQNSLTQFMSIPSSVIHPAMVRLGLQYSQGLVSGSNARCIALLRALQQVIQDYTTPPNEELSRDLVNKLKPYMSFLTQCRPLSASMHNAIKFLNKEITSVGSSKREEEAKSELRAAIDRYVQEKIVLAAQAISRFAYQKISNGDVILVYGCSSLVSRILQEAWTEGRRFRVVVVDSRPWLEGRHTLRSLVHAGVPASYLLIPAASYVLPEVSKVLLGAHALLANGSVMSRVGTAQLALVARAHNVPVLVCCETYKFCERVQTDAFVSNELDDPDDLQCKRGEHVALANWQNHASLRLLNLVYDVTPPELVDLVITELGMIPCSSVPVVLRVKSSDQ
Sequence of eIF2B(αβγδε)2 (Homo sapiens, UniProt P49770+Q9UI10, P49770:H188A) (Q14232 whole entry partner): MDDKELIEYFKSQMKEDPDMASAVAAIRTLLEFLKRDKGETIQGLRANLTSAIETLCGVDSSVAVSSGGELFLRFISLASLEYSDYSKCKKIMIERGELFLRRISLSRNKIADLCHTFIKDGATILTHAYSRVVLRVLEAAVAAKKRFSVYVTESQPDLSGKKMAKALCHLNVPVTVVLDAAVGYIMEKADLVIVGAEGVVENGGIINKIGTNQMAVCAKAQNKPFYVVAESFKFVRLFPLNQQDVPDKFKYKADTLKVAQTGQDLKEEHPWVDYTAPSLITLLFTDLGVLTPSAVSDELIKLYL
Sequence of eIF2B(αβγδε)2 (Homo sapiens, UniProt P49770+Q9UI10, P49770:H188A) (Q9NR50 whole entry partner): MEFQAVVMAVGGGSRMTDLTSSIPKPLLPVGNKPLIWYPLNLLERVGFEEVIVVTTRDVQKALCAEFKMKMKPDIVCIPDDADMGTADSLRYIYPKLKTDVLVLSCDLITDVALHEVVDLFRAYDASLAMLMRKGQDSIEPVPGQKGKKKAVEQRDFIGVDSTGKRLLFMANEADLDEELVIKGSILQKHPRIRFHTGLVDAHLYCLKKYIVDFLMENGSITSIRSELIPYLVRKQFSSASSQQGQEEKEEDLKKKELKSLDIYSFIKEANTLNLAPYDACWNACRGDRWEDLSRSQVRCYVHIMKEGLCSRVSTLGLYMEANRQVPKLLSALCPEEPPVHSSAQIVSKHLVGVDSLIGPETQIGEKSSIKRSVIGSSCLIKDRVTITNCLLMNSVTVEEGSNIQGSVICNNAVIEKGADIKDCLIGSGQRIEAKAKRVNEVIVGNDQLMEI
Sequence of eIF2B(αβγδε)2 (Homo sapiens, UniProt P49770+Q9UI10, P49770:H188A) (Q13144 2-721 partner): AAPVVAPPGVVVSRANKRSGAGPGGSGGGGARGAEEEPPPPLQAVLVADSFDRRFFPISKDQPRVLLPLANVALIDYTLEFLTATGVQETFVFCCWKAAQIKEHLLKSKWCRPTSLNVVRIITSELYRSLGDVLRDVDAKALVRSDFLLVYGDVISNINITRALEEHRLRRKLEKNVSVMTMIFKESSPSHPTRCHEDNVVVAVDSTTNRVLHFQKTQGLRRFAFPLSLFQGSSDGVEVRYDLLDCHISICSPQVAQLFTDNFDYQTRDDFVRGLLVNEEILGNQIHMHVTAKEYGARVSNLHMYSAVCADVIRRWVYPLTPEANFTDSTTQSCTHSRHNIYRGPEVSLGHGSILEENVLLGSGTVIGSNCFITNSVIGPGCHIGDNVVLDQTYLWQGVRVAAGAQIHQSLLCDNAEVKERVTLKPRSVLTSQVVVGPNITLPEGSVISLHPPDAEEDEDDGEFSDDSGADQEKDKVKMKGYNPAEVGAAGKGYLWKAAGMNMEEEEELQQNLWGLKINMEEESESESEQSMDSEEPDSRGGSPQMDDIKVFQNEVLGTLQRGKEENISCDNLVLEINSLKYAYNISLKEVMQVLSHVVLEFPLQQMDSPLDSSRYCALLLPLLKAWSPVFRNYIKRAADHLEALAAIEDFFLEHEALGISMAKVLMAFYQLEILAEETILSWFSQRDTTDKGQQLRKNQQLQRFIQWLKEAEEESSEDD

Sequence of eIF2 (P41091 2-472): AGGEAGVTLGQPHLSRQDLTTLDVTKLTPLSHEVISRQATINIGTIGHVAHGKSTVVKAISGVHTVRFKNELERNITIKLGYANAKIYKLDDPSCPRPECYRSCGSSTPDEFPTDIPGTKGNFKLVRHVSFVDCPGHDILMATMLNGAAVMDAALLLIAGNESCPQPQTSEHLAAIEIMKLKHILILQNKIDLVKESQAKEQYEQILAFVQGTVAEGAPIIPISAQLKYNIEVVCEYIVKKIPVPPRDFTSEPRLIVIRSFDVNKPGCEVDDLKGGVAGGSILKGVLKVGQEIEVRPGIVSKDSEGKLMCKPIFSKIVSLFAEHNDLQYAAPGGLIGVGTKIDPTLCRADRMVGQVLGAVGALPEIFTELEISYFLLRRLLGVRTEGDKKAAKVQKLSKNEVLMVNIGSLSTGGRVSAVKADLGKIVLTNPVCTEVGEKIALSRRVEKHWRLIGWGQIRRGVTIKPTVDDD
Sequence of eIF2 (P05198 whole entry partner): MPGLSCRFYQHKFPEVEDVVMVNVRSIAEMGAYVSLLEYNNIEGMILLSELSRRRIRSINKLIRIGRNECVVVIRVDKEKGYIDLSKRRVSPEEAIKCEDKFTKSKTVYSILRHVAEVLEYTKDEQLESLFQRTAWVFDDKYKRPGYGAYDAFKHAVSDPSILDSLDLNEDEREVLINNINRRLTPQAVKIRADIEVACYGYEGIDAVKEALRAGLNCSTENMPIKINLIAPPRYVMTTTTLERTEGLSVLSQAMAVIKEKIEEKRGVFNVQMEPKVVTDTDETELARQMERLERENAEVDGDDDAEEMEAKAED
Sequence of eIF2 (P20042 2-333 partner): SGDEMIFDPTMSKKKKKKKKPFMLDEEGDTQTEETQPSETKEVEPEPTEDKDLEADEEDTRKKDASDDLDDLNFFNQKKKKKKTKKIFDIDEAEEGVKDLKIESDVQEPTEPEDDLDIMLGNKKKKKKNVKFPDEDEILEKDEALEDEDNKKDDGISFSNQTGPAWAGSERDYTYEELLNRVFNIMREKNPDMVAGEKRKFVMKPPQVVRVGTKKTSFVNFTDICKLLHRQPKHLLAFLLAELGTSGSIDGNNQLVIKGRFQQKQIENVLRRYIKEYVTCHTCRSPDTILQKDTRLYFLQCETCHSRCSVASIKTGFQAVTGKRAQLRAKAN
Sequence of eIF2B(αβγδε)2 (Homo sapiens, UniProt P49770+Q9UI10, Q9UI10:L179A) (P49770 whole entry): as the sequence (P49770 whole entry H188A) above, with A188H counted along it
Sequence of eIF2B(αβγδε)2 (Homo sapiens, UniProt P49770+Q9UI10, Q9UI10:L179A) (Q9UI10 whole entry L179A): as the sequence (Q9UI10 whole entry) above, with L179A counted along it
Sequence of eIF2B(αβγδε)2 (Homo sapiens, UniProt P49770+Q9UI10, Q9UI10:L179A) (Q14232 whole entry partner): as the sequence (Q14232 whole entry partner) above
Sequence of eIF2B(αβγδε)2 (Homo sapiens, UniProt P49770+Q9UI10, Q9UI10:L179A) (Q9NR50 whole entry partner): as the sequence (Q9NR50 whole entry partner) above
Sequence of eIF2B(αβγδε)2 (Homo sapiens, UniProt P49770+Q9UI10, Q9UI10:L179A) (Q13144 2-721 partner): as the sequence (Q13144 2-721 partner) above

Structure (SMILES): Nc1nc2c(ncn2[C@@H]2O[C@H](COP(=O)(O)OP(=O)(O)O)[C@@H](O)[C@H]2O)c(=O)[nH]1 [GDP]
- GDP unloading assay, displacement of Bodipy-GDP [1]: we added fluorescent Bodipy-GDP to GDP-bound eIF2

- fold activation of GEF activity (kobs) [2]: ~ 3 fold
Structure (SMILES): C[C@@H](Oc1ccc(Cl)cc1)C(=O)N[C@H]1CC[C@H](NC(=O)[C@@H](C)Oc2ccc(Cl)cc2)CC1 [ISRIB-A19(R,R)]

Structure (SMILES): O=C(COc1ccc(Cl)cc1)N[C@H]1CC[C@H](NC(=O)COc2ccc(Cl)cc2)CC1 [ISRIB]
- decamer stabilization (inactive: none seen) [3]: ISRIB did not stabilize eIF2B(βH188A) decamers
